# Test results from ChEMBL document CHEMBL1141655, “Structure-activity relationships of Bak derived peptides: affinity and specificity modulations by amino acid replacement” (Eur J Med Chem, 2008).
# pEC50: −log10 of the molar value.
# How the values were obtained:
# [1] = target: Apoptosis regulator Bcl-2 (Homo sapiens, UniProt P10415); assay: Binding affinity to recombinant Bcl-2 expressed in Escherichia coli BL21 by fluorescence polarization assay
# Procedure, shortened: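 GST-Bcl-2 lacking C-terminal 21 residues, glutathione-resin purified, dialysed into 20 mM phosphate pH 7.4, 1 mM EDTA, 50 mM NaCl. Competition FP: fluorescein N-terminal Bak BH3 probe 15 nM, protein 1 µM, peptide final 10^-9 to 10^-4 M with 0.05% pluronic acid; 30 min room temperature; ex 485/em 535 nm, mP. EC50 from sigmoidal dose-response, n = 2, triplicate.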
# [2] = Selectivity ratio of EC50 for recombinant Bcl-2 to EC50 for recombinant Bcl-XL
# Bcl-2-like protein 1 = Bcl-2-like protein 1 (Homo sapiens, UniProt Q07817); assay: Binding affinity to recombinant Bcl-XL expressed in Escherichia coli BL21 by fluorescence polarization assay
# Sequence of Bcl-2-like protein 1 (Q07817 whole entry): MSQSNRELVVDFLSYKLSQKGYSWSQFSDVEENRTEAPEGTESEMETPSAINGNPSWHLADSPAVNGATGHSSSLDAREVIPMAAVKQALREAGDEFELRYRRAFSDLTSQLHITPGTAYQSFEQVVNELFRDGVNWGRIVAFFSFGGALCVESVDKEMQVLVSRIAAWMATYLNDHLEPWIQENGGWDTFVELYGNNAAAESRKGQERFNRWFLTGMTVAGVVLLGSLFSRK
# Sequence of Apoptosis regulator Bcl-2 (P10415 whole entry): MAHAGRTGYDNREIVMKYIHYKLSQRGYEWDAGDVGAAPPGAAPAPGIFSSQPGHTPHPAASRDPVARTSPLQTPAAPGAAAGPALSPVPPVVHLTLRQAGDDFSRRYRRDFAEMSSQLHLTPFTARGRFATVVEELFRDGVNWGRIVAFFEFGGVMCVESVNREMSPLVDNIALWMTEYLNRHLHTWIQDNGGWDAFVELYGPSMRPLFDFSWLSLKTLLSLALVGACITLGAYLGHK
Structure (SMILES),pEC50 [1],Ratio EC50 [2],pEC50 (Bcl-2-like protein 1)
CCCC[C@H](NC(=O)[C@H](CCC(N)=O)NC(=O)CN)C(=O)NCC(=O)N[C@@H](CCCN=C(N)N)C(=O)N[C@@H](CCC(N)=O)C(=O)N[C@@H](CC(C)C)C(=O)N[C@@H](C)C(=O)N[C@H](C(=O)N[C@H](C(=O)NCC(=O)N[C@@H](CC(=O)O)C(=O)N[C@@H](CC(=O)O)C(=O)N[C@H](C(=O)N[C@@H](CC(N)=O)C(=O)N[C@@H](CCCN=C(N)N)C(=O)O)[C@@H](C)CC)[C@@H](C)CC)[C@@H](C)CC,6.12,–,7.15
CCCC[C@H](NC(=O)[C@H](CCC(N)=O)NC(=O)CN)C(=O)NCC(=O)N[C@@H](CCCNC(=N)N)C(=O)N[C@@H](CCC(N)=O)C(=O)N[C@@H](CC(C)C)C(=O)N[C@@H](C)C(=O)N[C@H](C(=O)N[C@H](C(=O)NCC(=O)N[C@@H](CC(=O)O)C(=O)N[C@@H](CC(=O)O)C(=O)N[C@H](C(=O)N[C@@H](CC(N)=O)C(=O)N[C@@H](CCCNC(=N)N)C(=O)O)[C@@H](C)CC)[C@@H](C)CC)[C@@H](C)CC,–,11,–
CC[C@H](C)[C@H](NC(=O)[C@H](C)NC(=O)[C@H](CC(C)C)NC(=O)[C@H](CCC(N)=O)NC(=O)[C@H](CCCNC(=N)N)NC(=O)CNC(=O)[C@H](Cc1ccc2ccccc2c1)NC(=O)[C@H](CCC(N)=O)NC(=O)CN)C(=O)N[C@H](C(=O)NCC(=O)N[C@@H](CC(=O)O)C(=O)N[C@@H](CC(=O)O)C(=O)N[C@H](C(=O)N[C@@H](CC(N)=O)C(=O)N[C@@H](CCCNC(=N)N)C(=O)O)[C@@H](C)CC)[C@@H](C)CC,5.21,17,6.46
CC[C@H](C)[C@H](NC(=O)[C@H](C)NC(=O)[C@H](CC(C)C)NC(=O)[C@H](CCC(N)=O)NC(=O)[C@H](CCCN=C(N)N)NC(=O)CNC(=O)[C@@H](NC(=O)[C@H](CCC(N)=O)NC(=O)CN)C(C)C)C(=O)N[C@@H](Cc1cccc(Cl)c1)C(=O)NCC(=O)N[C@@H](CC(=O)O)C(=O)N[C@@H](CC(=O)O)C(=O)N[C@H](C(=O)N[C@@H](CC(N)=O)C(=O)N[C@@H](CCCN=C(N)N)C(=O)O)[C@@H](C)CC,–,–,6.70
CC[C@H](C)[C@H](NC(=O)[C@H](CC(=O)O)NC(=O)[C@H](CC(=O)O)NC(=O)CNC(=O)[C@H](Cc1ccc(O)cc1)N(C)C(=O)[C@@H](NC(=O)[C@H](C)NC(=O)[C@H](CC(C)C)NC(=O)[C@H](CCC(N)=O)NC(=O)[C@H](CCCNC(=N)N)NC(=O)CNC(=O)[C@@H](NC(=O)[C@H](CCC(N)=O)NC(=O)CN)C(C)C)[C@@H](C)CC)C(=O)N[C@@H](CC(N)=O)C(=O)N[C@@H](CCCNC(=N)N)C(=O)O,–,–,5.44
CC[C@H](C)[C@H](NC(=O)[C@H](C)NC(=O)[C@H](CC(C)C)NC(=O)[C@H](CCC(N)=O)NC(=O)[C@H](CCCN=C(N)N)NC(=O)CNC(=O)[C@@H](NC(=O)[C@H](CCC(N)=O)NC(=O)CN)C(C)C)C(=O)N[C@@H](Cc1ccc2ccccc2c1)C(=O)NCC(=O)N[C@@H](CC(=O)O)C(=O)N[C@@H](CC(=O)O)C(=O)N[C@H](C(=O)N[C@@H](CC(N)=O)C(=O)N[C@@H](CCCN=C(N)N)C(=O)O)[C@@H](C)CC,–,–,5.89
CC[C@H](C)[C@H](NC(=O)[C@H](C)NC(=O)[C@H](CCSC)NC(=O)[C@H](CCC(N)=O)NC(=O)[C@H](CCCN=C(N)N)NC(=O)CNC(=O)[C@@H](NC(=O)[C@H](CCC(N)=O)NC(=O)CN)C(C)C)C(=O)N[C@H](C(=O)NCC(=O)N[C@@H](CC(=O)O)C(=O)N[C@@H](CC(=O)O)C(=O)N[C@H](C(=O)N[C@@H](CC(N)=O)C(=O)N[C@@H](CCCN=C(N)N)C(=O)O)[C@@H](C)CC)[C@@H](C)CC,4.52,–,5.84
CC[C@H](C)[C@H](NC(=O)[C@H](C)NC(=O)[C@H](CC(C)C)NC(=O)[C@H](CCC(N)=O)NC(=O)[C@H](CCCN=C(N)N)NC(=O)CNC(=O)[C@@H](NC(=O)[C@H](CCC(N)=O)NC(=O)CN)C(C)C)C(=O)N[C@H](C(=O)NCC(=O)N[C@@H](CC(=O)O)C(=O)N[C@@H](CC(=O)O)C(=O)N[C@@H](Cc1ccc2ccccc2c1)C(=O)N[C@@H](CC(N)=O)C(=O)N[C@@H](CCCN=C(N)N)C(=O)O)[C@@H](C)CC,–,–,6.90
CC[C@H](C)[C@H](NC(=O)[C@H](C)NC(=O)[C@H](CC(C)C)NC(=O)[C@H](CCC(N)=O)NC(=O)[C@H](CCCNC(=N)N)NC(=O)CNC(=O)[C@@H](NC(=O)[C@H](CCC(N)=O)NC(=O)CN)C(C)C)C(=O)N[C@H](C(=O)NCC(=O)N[C@@H](CC(=O)O)C(=O)N[C@@H](CC(=O)O)C(=O)N[C@@H](Cc1cccc(Cl)c1)C(=O)N[C@@H](CC(N)=O)C(=O)N[C@@H](CCCNC(=N)N)C(=O)O)[C@@H](C)CC,–,–,7.25
CCCC[C@H](NC(=O)[C@@H](NC(=O)[C@H](C)NC(=O)[C@H](CC(C)C)NC(=O)[C@H](CCC(N)=O)NC(=O)[C@H](CCCN=C(N)N)NC(=O)CNC(=O)[C@@H](NC(=O)[C@H](CCC(N)=O)NC(=O)CN)C(C)C)[C@@H](C)CC)C(=O)NCC(=O)N[C@@H](CC(=O)O)C(=O)N[C@@H](CC(=O)O)C(=O)N[C@H](C(=O)N[C@@H](CC(N)=O)C(=O)N[C@@H](CCCN=C(N)N)C(=O)O)[C@@H](C)CC,–,–,6.18

# More lines, now with the values ahead:
pEC50 [1],Ratio EC50 [2],pEC50 (Bcl-2-like protein 1),Structure (SMILES)
5.95,30,7.42,CC[C@H](C)[C@H](NC(=O)[C@H](C)NC(=O)[C@H](CC(C)C)NC(=O)[C@H](CCC(N)=O)NC(=O)[C@H](CCCNC(=N)N)NC(=O)CNC(=O)[C@@H](NC(=O)[C@H](CCC(N)=O)NC(=O)CN)C(C)C)C(=O)N[C@H](C(=O)NCC(=O)N[C@@H](CC(=O)O)C(=O)N[C@@H](CC(=O)O)C(=O)N[C@@H](Cc1ccc(Cl)cc1)C(=O)N[C@@H](CC(N)=O)C(=O)N[C@@H](CCCNC(=N)N)C(=O)O)[C@@H](C)CC
4.68,–,5.90,CC[C@H](C)[C@H](NC(=O)[C@H](C)NC(=O)[C@H](CC(C)C)NC(=O)[C@H](CCC(N)=O)NC(=O)[C@H](CCCN=C(N)N)NC(=O)CNC(=O)[C@@H](NC(=O)[C@H](CCC(N)=O)NC(=O)CN)C(C)C)C(=O)N[C@@H](Cc1ccc(-c2ccccc2)cc1)C(=O)NCC(=O)N[C@@H](CC(=O)O)C(=O)N[C@@H](CC(=O)O)C(=O)N[C@H](C(=O)N[C@@H](CC(N)=O)C(=O)N[C@@H](CCCN=C(N)N)C(=O)O)[C@@H](C)CC
5.10,13,6.23,CC[C@H](C)[C@H](NC(=O)[C@H](C)NC(=O)[C@H](CC(C)C)NC(=O)[C@H](CCC(N)=O)NC(=O)[C@H](CCCNC(=N)N)NC(=O)CNC(=O)[C@@H](NC(=O)[C@H](CCC(N)=O)NC(=O)CN)C(C)C)C(=O)N[C@H](C(=O)NCC(=O)N[C@@H](CC(=O)O)C(=O)N[C@@H](CC(=O)O)C(=O)N[C@@H](Cc1ccc([N+](=O)[O-])cc1)C(=O)N[C@@H](CC(N)=O)C(=O)N[C@@H](CCCNC(=N)N)C(=O)O)[C@@H](C)CC
–,21,–,CC[C@H](C)[C@H](NC(=O)[C@H](C)NC(=O)[C@H](CCSC)NC(=O)[C@H](CCC(N)=O)NC(=O)[C@H](CCCNC(=N)N)NC(=O)CNC(=O)[C@@H](NC(=O)[C@H](CCC(N)=O)NC(=O)CN)C(C)C)C(=O)N[C@H](C(=O)NCC(=O)N[C@@H](CC(=O)O)C(=O)N[C@@H](CC(=O)O)C(=O)N[C@H](C(=O)N[C@@H](CC(N)=O)C(=O)N[C@@H](CCCNC(=N)N)C(=O)O)[C@@H](C)CC)[C@@H](C)CC
–,–,6.52,CC[C@H](C)[C@H](NC(=O)[C@H](C)NC(=O)[C@H](CC(C)C)NC(=O)[C@H](CCC(N)=O)NC(=O)[C@H](CCCN=C(N)N)NC(=O)CNC(=O)[C@H](Cc1ccccc1)NC(=O)[C@H](CCC(N)=O)NC(=O)CN)C(=O)N[C@H](C(=O)NCC(=O)N[C@@H](CC(=O)O)C(=O)N[C@@H](CC(=O)O)C(=O)N[C@H](C(=O)N[C@@H](CC(N)=O)C(=O)N[C@@H](CCCN=C(N)N)C(=O)O)[C@@H](C)CC)[C@@H](C)CC
–,–,6.66,CC[C@H](C)[C@H](NC(=O)[C@H](C)NC(=O)[C@H](CC1CCCCC1)NC(=O)[C@H](CCC(N)=O)NC(=O)[C@H](CCCNC(=N)N)NC(=O)CNC(=O)[C@@H](NC(=O)[C@H](CCC(N)=O)NC(=O)CN)C(C)C)C(=O)N[C@H](C(=O)NCC(=O)N[C@@H](CC(=O)O)C(=O)N[C@@H](CC(=O)O)C(=O)N[C@H](C(=O)N[C@@H](CC(N)=O)C(=O)N[C@@H](CCCNC(=N)N)C(=O)O)[C@@H](C)CC)[C@@H](C)CC
–,–,6.39,CC[C@H](C)[C@H](NC(=O)[C@H](C)NC(=O)[C@H](Cc1ccccc1)NC(=O)[C@H](CCC(N)=O)NC(=O)[C@H](CCCN=C(N)N)NC(=O)CNC(=O)[C@@H](NC(=O)[C@H](CCC(N)=O)NC(=O)CN)C(C)C)C(=O)N[C@H](C(=O)NCC(=O)N[C@@H](CC(=O)O)C(=O)N[C@@H](CC(=O)O)C(=O)N[C@H](C(=O)N[C@@H](CC(N)=O)C(=O)N[C@@H](CCCN=C(N)N)C(=O)O)[C@@H](C)CC)[C@@H](C)CC
–,–,5.29,CC[C@H](C)[C@H](NC(=O)[C@H](C)NC(=O)[C@H](CC(C)C)NC(=O)[C@H](CCC(N)=O)NC(=O)[C@H](CCCNC(=N)N)NC(=O)CNC(=O)[C@@H](NC(=O)[C@H](CCC(N)=O)NC(=O)CN)C(C)C)C(=O)N[C@H](C(=O)NCC(=O)N[C@@H](CC(=O)O)C(=O)N[C@@H](CC(=O)O)C(=O)N[C@@H](Cc1cnc[nH]1)C(=O)N[C@@H](CC(N)=O)C(=O)N[C@@H](CCCNC(=N)N)C(=O)O)[C@@H](C)CC
–,17,–,CC[C@H](C)[C@H](NC(=O)[C@H](C)NC(=O)[C@H](CC(C)C)NC(=O)[C@H](CCC(N)=O)NC(=O)[C@H](CCCNC(=N)N)NC(=O)CNC(=O)[C@@H](NC(=O)[C@H](CCC(N)=O)NC(=O)CN)C(C)C)C(=O)N[C@@H](Cc1ccc(-c2ccccc2)cc1)C(=O)NCC(=O)N[C@@H](CC(=O)O)C(=O)N[C@@H](CC(=O)O)C(=O)N[C@H](C(=O)N[C@@H](CC(N)=O)C(=O)N[C@@H](CCCNC(=N)N)C(=O)O)[C@@H](C)CC
